In ChEMBL document CHEMBL1122593, “Phosphorus-nitrogen compounds. 24. Phosphoramide mustard carrier derivatives” (1984):
“And” between values parts separate entries of the source, which are not always exact repeats. Identical values can stand only once.

Assays:
L1210 [1] = assay: Antitumor activity against L1210 lymphoid leukemia and treated mean survival time per control mean survival time was determined at 300 mg/kg; type: functional, Mus musculus
Method in brief: (§1)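 Mice bearing L1210 lymphoid leukaemia, tested by NCI contractors. Compound given as a single injection 1 day after tumour cell inoculation. T/C% = (treated/control) × 100.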

Mus musculus = assay: Antitumor activity against CD8F1 mammary tumor and treated mean survival time per control mean survival time was determined at 300 mg/kg; type: functional
Method in brief: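 Mice bearing CD8F1 mammary tumour, tested by NCI contractors. Compound given as a single injection starting 20 days after tumour cell inoculation. T/C% = (treated/control) × 100.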

P388 = assay: Antitumor activity against P388 Lymphocytic leukemia and treated mean survival time per control mean survival time was determined at 200 mg/kg; type: functional, Mus musculus
Method in brief: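 Mice bearing P388 lymphocytic leukaemia, tested by NCI contractors. Compound given as five consecutive injections beginning 1 day after tumour cell inoculation. T/C% = (treated/control) × 100.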

L1210 [2] = assay: Antitumor activity against L1210 lymphoid leukemia and treated mean survival time per control mean survival time was determined at 500 mg/kg; type: functional, Mus musculus; method in brief: as §1
[3] = Antitumor activity against Lewis lung carcinomia and treated mean survival time per control mean survival time was determined at 400 mg/kg; type: functional, Mus musculus
Method in brief: (§2)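 Mice bearing Lewis lung carcinoma, tested by NCI contractors. Compound given as nine consecutive injections beginning 1 day after tumour cell inoculation. T/C% = (treated/control) × 100.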

[4] = Antitumor activity against Lewis lung carcinomia and treated mean survival time per control mean survival time was determined at 50 mg/kg; type: functional, Mus musculus; method in brief: as §2

In the case of CC/C(=C(/CC)c1ccc(OP(N)(=O)N(CCCl)CCCl)cc1)c1ccc(OP(N)(=O)N(CCCl)CCCl)cc1 (centres undefined), the T/C (L1210 [1]) is reported as 113%, the T/C (Mus musculus) is reported as 39% and the T/C (P388; 200 mg/kg) is reported as 100% and 104%.
In the case of CC(C)N1C[C@@H](COc2cccc3ccccc23)O[P@@]1(=O)N(CCCl)CCCl (racemic), the T/C (L1210 [2]; 500 mg/kg) is reported as 130% and 110% and 90%.
Compound NP(=O)(Oc1c2occc2cc2ccc(=O)oc12)N(CCCl)CCCl (centres undefined) has a T/C (P388) of 114%.
In the case of NP(=O)(Oc1cccc2c(OP(N)(=O)N(CCCl)CCCl)cccc12)N(CCCl)CCCl (centres undefined), the T/C (L1210 [2]) is reported as 95%.
With CC/C(=C(/CC)c1ccc(OP(=O)(Cl)N(CCCl)CCCl)cc1)c1ccc(OP(=O)(Cl)N(CCCl)CCCl)cc1 (centres undefined) the T/C (L1210 [2]) was 100%.
In the case of CC(C)N1C[C@H](COc2cccc3ccccc23)O[P@@]1(=O)N(CCCl)CCCl (racemic), the T/C [3] is reported as 90% and the T/C [4] is reported as 95%.
